ChEMBL document CHEMBL2086383, “Antitumor agents. 293. Nontoxic dimethyl-4,4'-dimethoxy-5,6,5',6'-dimethylenedioxybiphenyl-2,2'-dicarboxylate (DDB) analogues chemosensitize multidrug-resistant cancer cells to clinical anticancer drugs” (J Med Chem, 2012)
Active and inactive are the calls of the source. The calls are words filed in the database; no cut-off is given here.

Assays:
Format in all cases: cell-based
[1] = Antiproliferative activity against human multidrug-resistant KBVIN cells after 72 hrs by SRB assay; details: for IC50: Homo sapiens, KBVIN
Procedure, shortened: (§1)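 SRB assay. Cells at 3–5 × 10^3/well were exposed to a range of sample concentrations for 72 h. They were fixed in 50% TCA for 30 min, stained with 0.04% SRB for 30 min, and the dye was dissolved in 10 mM Tris base. Absorbance read at 515 nm. Medium was RPMI 1640 with 10% FBS at 37 °C, 5% CO2. KBvin cells were kept in 100 nM vincristine.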

DU-145 = experiment: Antiproliferative activity against human DU145 cells after 72 hrs by SRB assay; details: for IC50: Homo sapiens, DU-145, 72 h; procedure, shortened: as §1
KB = experiment: Antiproliferative activity against human KB cells after 72 hrs by SRB assay; details: for IC50: Homo sapiens, KB; procedure, shortened: as §1
A549 = experiment: Antiproliferative activity against human A549 cells after 72 hrs by SRB assay; details: for IC50: Homo sapiens, A549, 72 h; procedure, shortened: as §1
[2] = target: ATP-dependent translocase ABCB1 (Homo sapiens, UniProt P08183); experiment: Inhibition of P-gp over expressed in human multidrug-resistant KBVIN cells assessed as intracellular accumulation of doxorubicin at 10uM after 3 hrs by fluorescence microplate reader analysis relative to control
Sequence of ATP-dependent translocase ABCB1 (P08183 whole entry): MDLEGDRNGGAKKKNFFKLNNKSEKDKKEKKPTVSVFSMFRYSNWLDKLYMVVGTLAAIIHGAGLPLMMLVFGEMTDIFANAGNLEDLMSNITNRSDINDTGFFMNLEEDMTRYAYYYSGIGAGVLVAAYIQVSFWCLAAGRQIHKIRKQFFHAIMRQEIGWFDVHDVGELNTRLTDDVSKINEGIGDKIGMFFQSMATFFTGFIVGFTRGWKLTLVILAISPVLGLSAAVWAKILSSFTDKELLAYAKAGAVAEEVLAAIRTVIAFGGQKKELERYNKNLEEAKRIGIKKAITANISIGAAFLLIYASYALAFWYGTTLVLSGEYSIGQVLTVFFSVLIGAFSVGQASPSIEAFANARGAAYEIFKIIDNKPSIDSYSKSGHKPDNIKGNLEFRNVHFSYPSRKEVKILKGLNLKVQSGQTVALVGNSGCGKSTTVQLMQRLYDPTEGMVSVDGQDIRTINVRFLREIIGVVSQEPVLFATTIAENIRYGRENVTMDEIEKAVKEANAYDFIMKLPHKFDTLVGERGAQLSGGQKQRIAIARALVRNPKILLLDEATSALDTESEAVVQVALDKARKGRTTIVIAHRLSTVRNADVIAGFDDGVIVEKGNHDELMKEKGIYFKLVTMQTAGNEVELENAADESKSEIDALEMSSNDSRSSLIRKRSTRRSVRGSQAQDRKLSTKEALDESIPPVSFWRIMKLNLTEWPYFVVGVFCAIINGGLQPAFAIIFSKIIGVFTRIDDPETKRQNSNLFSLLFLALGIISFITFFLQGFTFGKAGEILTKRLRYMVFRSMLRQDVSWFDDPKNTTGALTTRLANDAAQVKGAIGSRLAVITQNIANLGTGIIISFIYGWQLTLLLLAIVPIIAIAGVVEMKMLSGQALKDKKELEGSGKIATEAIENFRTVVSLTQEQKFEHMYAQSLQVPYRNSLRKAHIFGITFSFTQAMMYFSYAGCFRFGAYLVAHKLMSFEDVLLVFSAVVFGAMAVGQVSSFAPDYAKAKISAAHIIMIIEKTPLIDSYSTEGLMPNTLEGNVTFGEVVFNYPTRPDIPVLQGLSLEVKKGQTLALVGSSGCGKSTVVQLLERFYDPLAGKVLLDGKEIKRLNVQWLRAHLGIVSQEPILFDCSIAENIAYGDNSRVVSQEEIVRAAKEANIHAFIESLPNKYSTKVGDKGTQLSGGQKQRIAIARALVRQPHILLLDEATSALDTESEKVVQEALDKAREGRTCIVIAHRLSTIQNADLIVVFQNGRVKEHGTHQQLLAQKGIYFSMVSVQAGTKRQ
Procedure, shortened: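 KBvin cells at 5 × 10^3/well were pretreated with compound for 1 h, then given doxorubicin (10 μM final) for 3 h. Cells were washed with ice-cold PBS and lysed in 1% SDS/PBS. Verapamil or CsA served as positive control.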

NIH3T3 [3] = experiment: Inhibition of human P-gp-mediated multidrug-resistance in mouse NIH3T3 MDR cells assessed as potentiation of in vincristine-induced cytotoxic activity at 10 uM after 72 hrs by SRB assay; details: Mus musculus cells expressing human P-gp
KBVIN [4] = experiment: Inhibition of P-gp-mediated multidrug-resistance in human KBVIN cells assessed as fold decrease in doxorubicin IC50 for cytotoxic activity at 10 uM after 72 hrs by SRB assay relative to control
Procedure, shortened: (§2)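 KBvin cells were exposed to graded concentrations of anticancer drug (doxorubicin, paclitaxel or vincristine), alone or with 10 μM test compound, for 72 h. Growth was read by SRB assay. IC50 was found by log-linear interpolation. Reversal fold = IC50 (drug alone) / IC50 (drug + compound). Verapamil was the positive control. Each experiment was run at least three times.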

NIH3T3 [5] = experiment: Inhibition of human P-gp-mediated multidrug-resistance in mouse NIH3T3 MDR cells assessed as potentiation of in paclitaxel-induced cytotoxic activity at 10 uM after 72 hrs by SRB assay; details: human P-gp expressed in mouse cells
KBVIN [6] = experiment: Inhibition of P-gp-mediated multidrug-resistance in human KBVIN cells assessed as fold decrease in paclitaxel IC50 for cytotoxic activity at 10 uM after 72 hrs by SRB assay relative to control; procedure, shortened: as §2
KBVIN [7] = experiment: Inhibition of P-gp-mediated multidrug-resistance in human KBVIN cells assessed as fold decrease in vincristine IC50 for cytotoxic activity at 10 uM after 72 hrs by SRB assay relative to control; procedure, shortened: as §2
KBVIN [8] = experiment: Inhibition of P-gp-mediated multidrug-resistance in human KBVIN cells assessed as […] of paclitaxel-induced cell survival rate at 10 uM after 72 hrs by SRB assay

Compound	IC50 (DU-145)	IC50 (KB)	IC50 (A549)	fold change (FC) [2]	IC50 [1]	inhibition (NIH3T3 [3])	fold change (FC) (KBVIN [4])	inhibition (NIH3T3 [5])	fold change (FC) (KBVIN [6])	fold change (FC) (KBVIN [7])	inhibition (KBVIN [8])	Activity ([1]; human, kbvin)	Activity (DU-145; human, du-145, 72 h)	Activity (KB; human, kb)	Activity (A549; human, a549, 72 h)
COc1c(Br)c(COC(=O)c2ccccc2)c(-c2c(COC(=O)c3ccccc3)c(Br)c(OC)c3c2OCO3)c2c1OCO2	> 100 µM	> 100 µM	> 100 µM	–	> 100 µM	–	–	–	–	–	–	–	–	–	–
COc1cc(COC(=O)c2ccccc2)c(-c2c(COC(=O)c3ccccc3)cc(OC)c3c2OCO3)c2c1OCO2	> 100 µM	> 100 µM	> 100 µM	1.2	> 100 µM	Active	9	Active	167	101	–	–	–	–	–
COc1cc(COC(=O)C2CCCC2)c(-c2c(COC(=O)C3CCCC3)cc(OC)c3c2OCO3)c2c1OCO2	> 100 µM	> 100 µM	> 100 µM	1.2	> 100 µM	Active	23	Active	20	310	–	–	–	–	–
CCCC(=O)OCc1c(Br)c(OC)c2c(c1-c1c(COC(=O)CCC)c(Br)c(OC)c3c1OCO3)OCO2	–	–	–	–	–	–	–	–	–	–	inactive	Toxic	Toxic	Toxic	Toxic
C/C=C/C(=O)OCc1cc(OC)c2c(c1-c1c(COC(=O)/C=C/C)cc(OC)c3c1OCO3)OCO2	> 100 µM	> 100 µM	> 100 µM	1.2	> 100 µM	Active	4	Active	102	230	–	–	–	–	–
COc1c(Br)c(C(=O)O)c(-c2c3c(c(OC)c(Br)c2C(=O)O)OCO3)c2c1OCO2	> 100 µM	> 100 µM	> 100 µM	–	> 100 µM	–	–	–	–	–	–	–	–	–	–
CCCC(=O)OCc1cc(OC)c2c(c1-c1c(COC(=O)CCC)cc(OC)c3c1OCO3)OCO2	> 100 µM	> 100 µM	> 100 µM	1.2	> 100 µM	Active	4	Active	32	50	–	–	–	–	–
COc1cc(COC(=O)c2ccc(C(F)(F)F)nc2)c(-c2c(COC(=O)c3ccc(C(F)(F)F)nc3)cc(OC)c3c2OCO3)c2c1OCO2	> 100 µM	> 100 µM	> 100 µM	–	> 100 µM	–	–	–	–	–	inactive	–	–	–	–
COc1cc(CO)c(-c2c(CO)cc(OC)c3c2OCO3)c2c1OCO2	> 100 µM	> 100 µM	> 100 µM	–	> 100 µM	–	–	–	–	–	inactive	–	–	–	–
CCCC(C)C(=O)OCc1cc(OC)c2c(c1-c1c(COC(=O)C(C)CCC)cc(OC)c3c1OCO3)OCO2 (racemic)	> 100 µM	> 100 µM	> 100 µM	1.2	> 100 µM	Active	31	Active	25	53	–	–	–	–	–
C/C=C/C=C/C(=O)OCc1cc(OC)c2c(c1-c1c(COC(=O)/C=C/C=C/C)cc(OC)c3c1OCO3)OCO2	> 100 µM	> 100 µM	> 100 µM	1.2	> 100 µM	Active	3	Active	21	54	–	–	–	–	–
CCC(C)C(=O)OCc1cc(OC)c2c(c1-c1c(COC(=O)C(C)CC)cc(OC)c3c1OCO3)OCO2 (racemic)	> 100 µM	> 100 µM	> 100 µM	1.2	> 100 µM	Active	21	Active	26	70	–	–	–	–	–
COc1ccc(C(=O)OCc2cc(OC)c3c(c2-c2c(COC(=O)c4ccc(OC)cc4)cc(OC)c4c2OCO4)OCO3)cc1	> 100 µM	> 100 µM	> 100 µM	1.2	> 100 µM	Active	11	Active	27	50	–	–	–	–	–
COc1cc(COC(=O)C(C)C)c(-c2c(COC(=O)C(C)C)cc(OC)c3c2OCO3)c2c1OCO2	> 100 µM	> 100 µM	> 100 µM	1.2	> 100 µM	Active	7	Active	21	61	–	–	–	–	–
COc1cccc2c1C(=O)c1c(O)c3c(c(O)c1C2=O)C[C@@](O)(C(=O)CO)C[C@@H]3O[C@H]1C[C@H](N)[C@H](O)[C@H](C)O1 [DOXORUBICIN]	–	–	–	1.2	–	–	–	–	–	–	–	–	–	–	–
CCCCC(=O)OCc1cc(OC)c2c(c1-c1c(COC(=O)CCCC)cc(OC)c3c1OCO3)OCO2	> 100 µM	> 100 µM	> 100 µM	1.2	> 100 µM	Active	9	Active	24	161	–	–	–	–	–

Further lines, with some results ahead:

IC50 (DU-145)	IC50 (KB)	IC50 (A549)	fold change (FC) [2]	Compound	IC50 [1]	inhibition (NIH3T3 [3])	fold change (FC) (KBVIN [4])	inhibition (NIH3T3 [5])	fold change (FC) (KBVIN [6])	fold change (FC) (KBVIN [7])	inhibition (KBVIN [8])	Activity ([1]; human, kbvin)	Activity (DU-145; human, du-145, 72 h)	Activity (KB; human, kb)	Activity (A549; human, a549, 72 h)
> 100 µM	> 100 µM	> 100 µM	–	COc1cc(COC(C)=O)c(-c2c(COC(C)=O)cc(OC)c3c2OCO3)c2c1OCO2	> 100 µM	–	–	–	–	–	inactive	–	–	–	–
> 100 µM	> 100 µM	> 100 µM	–	COc1cc(COC(=O)c2ccc(C#N)cc2)c(-c2c(COC(=O)c3ccc(C#N)cc3)cc(OC)c3c2OCO3)c2c1OCO2	> 100 µM	–	–	–	–	–	inactive	–	–	–	–
> 100 µM	> 100 µM	> 100 µM	1.2	COc1cc(COC(=O)C2CCCCC2)c(-c2c(COC(=O)C3CCCCC3)cc(OC)c3c2OCO3)c2c1OCO2	> 100 µM	Active	30	Active	24	239	–	–	–	–	–
> 100 µM	> 100 µM	> 100 µM	–	COc1cc(COC(=O)c2ccc([N+](=O)[O-])cc2)c(-c2c(COC(=O)c3ccc([N+](=O)[O-])cc3)cc(OC)c3c2OCO3)c2c1OCO2	> 100 µM	–	–	–	–	–	inactive	–	–	–	–
> 100 µM	> 100 µM	> 100 µM	1.2	COc1ccc(C(=O)OCc2cc(OC)c3c(c2-c2c(COC(=O)c4ccc(OC)c(OC)c4)cc(OC)c4c2OCO4)OCO3)cc1OC	> 100 µM	Active	21	Active	89	202	–	–	–	–	–
> 100 µM	> 100 µM	> 100 µM	1.2	COc1cc(COC(=O)c2ccc(C)cc2)c(-c2c(COC(=O)c3ccc(C)cc3)cc(OC)c3c2OCO3)c2c1OCO2	> 100 µM	Active	11	Active	27	51	–	–	–	–	–
> 100 µM	> 100 µM	> 100 µM	1.2	CCC(=O)OCc1cc(OC)c2c(c1-c1c(COC(=O)CC)cc(OC)c3c1OCO3)OCO2	> 100 µM	Active	4	Active	12	31	–	–	–	–	–
> 100 µM	> 100 µM	> 100 µM	1.2	COc1cc(COC(=O)C=C(C)C)c(-c2c(COC(=O)C=C(C)C)cc(OC)c3c2OCO3)c2c1OCO2	> 100 µM	Active	7	Active	326	560	–	–	–	–	–
> 100 µM	> 100 µM	> 100 µM	1.2	COc1cc(COC(=O)CC(C)C)c(-c2c(COC(=O)CC(C)C)cc(OC)c3c2OCO3)c2c1OCO2	> 100 µM	Active	6	Active	112	79	–	–	–	–	–
